Measurements from ChEMBL document CHEMBL1127799, “Derivatives of a novel cyclopeptolide. 1. Synthesis, antifungal activity, and structure-activity relationships” (1994).
Converted amounts (≈) assume the structure as drawn.

What was measured:
Assay type in all cases: functional
Candida albicans [1] = experiment: Tested for minimum subinhibitory concentration against Candida albicans 4 (Candida albicans) at pH 4.5.
How it was run: (§1)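 Malt extract broth microdilution at initial pH 4.5, 1×10^3 CFU/0.2 mL well, final compound 0.05–100 μg/mL diluted from DMSO/Tween 80 stocks. Incubation was 48 h at 30 °C with macroscopic reading. MSIC was the lowest concentration causing visible growth inhibition in at least two of three triplicates.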

Mus musculus [2] = experiment: Tested for efficacy of compound in experimental vaginal candidosis (mouse) after intraperitoneal treatment at dosage of 4 x100 mg kg e-1
How it was run: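 Female NMRI mice (18–20 g; 10 per group) were hormonally conditioned and infected intravaginally with 3.5×10^4 CFU C. albicans no. 124 in 50 μL Sabouraud's glucose broth. Four doses were given by gavage or ip, at 2 h before and 2, 18 and 24 h after infection. One day after the last dose, vaginal swabs were plated on Sabouraud agar with streptomycin (0.1 mg/mL) for 48 h at 37 °C. Failed reisolation counted as cure.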

Candida albicans [3] = experiment: Tested for minimum inhibitory concentration against Candida albicans 124 (Candida albicans) at pH of 6.5.
How it was run: (§2)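 Broth microdilution in malt extract broth, initial pH 4.5 or 6.5, with 1×10^3 CFU per 0.2 mL well of thawed stored cultures. Compound stocks were made in 5% DMSO/0.2% Tween 80 and diluted to final 0.05–100 μg/mL. Plates were incubated 48 h at 30 °C and read macroscopically. MIC was the lowest concentration with no detectable growth. Vehicle-only wells served as controls.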

Mus musculus [4] = species on record: Mus musculus; experiment: Tested for efficacy of compound in experimental systemic candidosis (mouse) after oral treatment at dosage of 8 *100 mg kg e-1
How it was run: (§3)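 Systemic candidiasis: female NMRI mice (18–20 g), 10 per group, infected by intravenous injection of 10⁶ CFU C. albicans no. 124 via lateral tail vein. Oral dosing twice daily on 4 consecutive days, starting 2 h before inoculation. Efficacy taken as survival rate up to day 9 after infection.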

Candida albicans [5] = experiment: Tested for minimum subinhibitory concentration against Candida albicans 9 (Candida albicans) at pH 6.5.
How it was run: (§4)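 Malt extract broth microdilution, initial pH 6.5, inoculum 1×10^3 CFU per 0.2 mL well. Compound diluted from 0.08% stock (5% DMSO/0.2% Tween 80) to final 0.05–100 μg/mL. Macroscopic reading after 48 h, 30 °C. MSIC = lowest concentration giving visible growth inhibition in at least two of three triplicates. Vehicle-only negative controls.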

Pichia kudriavzevii [6] = experiment: Tested for minimum inhibitory concentration against Candida krusei 132 (C.k) at pH of 4.5.; how it was run: as §2
Candida albicans [7] = experiment: Tested for minimum subinhibitory concentration against Candida albicans 4 (Candida albicans) at pH 6.5.; how it was run: as §4
Candida tropicalis [8] = experiment: Tested for minimum inhibitory concentration against Candida tropicalis (C.t) at pH 4.5.; how it was run: as §2
Pichia kudriavzevii [9] = experiment: Tested for minimum subinhibitory concentration against Candida krusei 132 (C.k) at pH 6.5.; how it was run: as §4
Mus musculus [10] = species on record: Mus musculus; experiment: Tested for efficacy of compound in experimental systemic candidosis (mouse) after oral treatment at dosage of 8 *200 mg kg e-1; how it was run: as §3
Candida albicans [11] = experiment: Tested for minimum inhibitory concentration against Candida albicans 9 (Candida albicans) at pH 6.5.
How it was run: (§5)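 Broth microdilution in malt extract broth, initial pH 6.5, 1×10^3 CFU per 0.2 mL well, from liquid-nitrogen-stored Sabouraud cultures. Compound from 0.08% stock in 5% DMSO/0.2% Tween 80, final 0.05–100 μg/mL. Visual reading after 48 h at 30 °C. MIC = lowest concentration with no detectable growth. Vehicle-only negative controls.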

Rattus norvegicus [12] = species on record: Rattus norvegicus; experiment: Tested for efficacy of compound in experimental vaginal candidosis (rat) after oral treatment at dosage of 2x 300 mg kg e-1
How it was run: (§6)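 Hormonally conditioned female Wistar rats (~150 g), 10 per group, given intravaginal C. albicans no. 124, 3.5×10^4 CFU in 50 μL Sabouraud's glucose broth. Oral dosing twice, 2 h before and 18 h after infection. Vaginal swabs plated on Sabouraud's glucose agar with streptomycin (0.1 mg/mL), 48 h at 37 °C. Cured when C. albicans not reisolated.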

Candida albicans [13] = experiment: Tested for minimum subinhibitory concentration against Candida albicans 3 (Candida albicans) at pH 4.5.; how it was run: as §1
Candida tropicalis [14] = experiment: Tested for minimum inhibitory concentration against Candida tropicalis 43 (C.t) at pH 6.5.; how it was run: as §5
Candida albicans [15] = experiment: Tested for minimum inhibitory concentration against Candida albicans 124 (Candida albicans) at pH 6.5.; how it was run: as §5
[16] = tested on: Meyerozyma guilliermondii; experiment: Tested for minimum inhibitory concentration against Candida guilliermondii 80 (C.g) at pH 6.5.; how it was run: as §5
Rattus norvegicus [17] = species on record: Rattus norvegicus; experiment: Tested for efficacy of compound in experimental vaginal candidosis (rat) after tropical treatment at dosage of 9x 0.1% drug concentration
How it was run: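 Female Wistar rats (~150 g, hormonally conditioned, 10 per group) infected intravaginally with 3.5×10^4 CFU C. albicans no. 124 in 50 μL broth. Intravaginal gel, 0.2 mL, from 2 h post-inoculation, twice daily for 4 days (nine applications). Swabs plated one day after last treatment on Sabouraud's glucose agar with streptomycin, 48 h at 37 °C. Cure = no reisolation.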

Rattus norvegicus [18] = species on record: Rattus norvegicus; experiment: Tested for efficacy of compound in experimental vaginal candidosis (rat) after oral treatment at dosage of 2x 150 mg kg e-1; how it was run: as §6
[19] = tested on: Meyerozyma guilliermondii; experiment: Tested for minimum inhibitory concentration against Candida guilliermondii 80 (C.g) at pH of 4.5.; how it was run: as §2
Candida albicans [20] = experiment: Tested for minimum subinhibitory concentration against Candida albicans 88 (Candida albicans) at pH 6.5.; how it was run: as §4
Candida albicans [21] = experiment: Tested for minimum inhibitory concentration against Candida albicans 124 (Candida albicans) at pH 4.5.; how it was run: as §2
Candida albicans [22] = experiment: Tested for minimum subinhibitory concentration against Candida albicans 9 (Candida albicans) at pH 4.5.; how it was run: as §1
Candida albicans [23] = experiment: Tested for minimum subinhibitory concentration against Candida albicans 3 (Candida albicans) at pH 6.5.; how it was run: as §4
Candida tropicalis [24] = experiment: Tested for minimum inhibitory concentration against Candida tropicalis 43 (C.t) at pH of 4.5.; how it was run: as §2
Candida albicans [25] = experiment: Tested for minimum inhibitory concentration against Candida albicans 88 (Candida albicans) at pH 6.5.; how it was run: as §5
[26] = tested on: Meyerozyma guilliermondii; experiment: Tested for minimum inhibitory concentration against Candida guilliermondii 80 (C.g) at pH of 6.5.; how it was run: as §2
Candida albicans [27] = experiment: Tested for minimum inhibitory concentration against Candida albicans 26 (Candida albicans) at pH 6.5.; how it was run: as §5
Pichia kudriavzevii [28] = experiment: Tested for minimum subinhibitory concentration against Candida krusei 132 (C.k) at pH 4.5.; how it was run: as §1
Candida albicans [29] = experiment: Tested for minimum inhibitory concentration against Candida albicans 3 (Candida albicans) at pH 6.5.; how it was run: as §5
Pichia kudriavzevii [30] = experiment: Tested for minimum inhibitory concentration against Candida krusei 132 (C.k) at pH 6.5.; how it was run: as §5
[31] = tested on: Meyerozyma guilliermondii; experiment: Tested for minimum subinhibitory concentration against Candida guilliermondii 80 (C.g) at pH 4.5.; how it was run: as §1
Candida albicans [32] = experiment: Tested for minimum inhibitory concentration against Candida albicans 124 (Candida albicans) at pH of 4.5.; how it was run: as §2
Candida albicans [33] = experiment: Tested for minimum subinhibitory concentration against Candida albicans 90 (Candida albicans) at pH 4.5.; how it was run: as §1

MIC (Candida albicans [3]): 50 µg/mL (≈ 44.4 µM)
MIC (Pichia kudriavzevii [6]): > 100 µg/mL
MIC (Candida tropicalis [8]): 1.56 µg/mL (≈ 1.38 µM)
MIC (Candida albicans [11]): > 100 µg/mL
MIC (Candida tropicalis [14]): 100 µg/mL (≈ 88.8 µM)
MIC (Candida albicans [15]): 50 µg/mL (≈ 44.4 µM)
MIC [16]: > 100 µg/mL
MIC [19]: 6.25 µg/mL (≈ 5.55 µM)
MIC (Candida albicans [21]): 1.56 µg/mL (≈ 1.38 µM)
MIC (Candida tropicalis [24]): 1.56 µg/mL (≈ 1.38 µM)
MIC (Candida albicans [25]): 100 µg/mL (≈ 88.8 µM)
MIC [26]: > 100 µg/mL
MIC (Candida albicans [27]): > 100 µg/mL
MIC (Candida albicans [29]): > 100 µg/mL
MIC (Pichia kudriavzevii [30]): > 100 µg/mL
MIC (Candida albicans [32]): 1.56 µg/mL (≈ 1.38 µM)
Structure (SMILES): CC[C@@H](C)[C@H]1C(=O)NCC(=O)N(C)[C@@H](C(C)C)C(=O)N[C@@H](Cc2ccc(OC)cc2)C(=O)O[C@H](C)C(=O)N2CCCC[C@H]2C(=O)N(C)[C@@H](C(C)C)C(=O)N[C@@H](C(C)C)C(=O)N(C)[C@@H](CC(=O)O)C(=O)N(C)[C@@H]([C@@H](C)CC)C(=O)N1C
MSIC (Candida albicans [1]): 0.78 µg/mL
Efficacy (Mus musculus [2]): 14%
Efficacy (Mus musculus [4]): 40%
MSIC (Candida albicans [5]): 12.5 µg/mL
MSIC (Candida albicans [7]): 12.5 µg/mL
MSIC (Pichia kudriavzevii [9]): 3.12 µg/mL
Efficacy (Mus musculus [10]): 90%
Efficacy (Rattus norvegicus [12]): 56%
MSIC (Candida albicans [13]): 0.78 µg/mL
Efficacy (Rattus norvegicus [17]): 78%
Efficacy (Rattus norvegicus [18]): 0%
MSIC (Candida albicans [20]): 3.12 µg/mL
MSIC (Candida albicans [22]): 0.78 µg/mL
MSIC (Candida albicans [23]): 6.25 µg/mL
MSIC (Pichia kudriavzevii [28]): 1.56 µg/mL
MSIC [31]: 0.8 µg/mL
MSIC (Candida albicans [33]): 0.78 µg/mL
